Read-outs that look alike come from different tables or passages of the source. Marks after values point to notes of the source that are not given here. Numbered stars: 1 amine (or outer) side, 2 acyl side, 3 side chain; on linkers, the order of the positions; unused ones are H or OH. Square brackets hold non-standard residues; d marks the D form. Peptide text beside a SMILES is read from it. * marks the point of attachment. dProψ(CH2NH)PheNH2 = NC(=O)[C@H](Cc1ccccc1)NC[C@H]1CCCN1*; X1 = O=C(C[C@@H](N[*:1])c1ccc(Cl)cc1)[*:2]; Hydrocinnamoyl = O=C(CCc1ccccc1)*; NHPhenethyl = c1ccc(CCN*)cc1; Nle = CCCC[C@H](N)C(=O)O; PhAc = O=C(Cc1ccccc1)*

Data on 15 molecules can be found in PMC3152616 (Peptides, 2011).

The target of assay [1] is T1, BRS-3 (Homo sapiens, UniProt P32247).
T1 sequence (P32247 1-399): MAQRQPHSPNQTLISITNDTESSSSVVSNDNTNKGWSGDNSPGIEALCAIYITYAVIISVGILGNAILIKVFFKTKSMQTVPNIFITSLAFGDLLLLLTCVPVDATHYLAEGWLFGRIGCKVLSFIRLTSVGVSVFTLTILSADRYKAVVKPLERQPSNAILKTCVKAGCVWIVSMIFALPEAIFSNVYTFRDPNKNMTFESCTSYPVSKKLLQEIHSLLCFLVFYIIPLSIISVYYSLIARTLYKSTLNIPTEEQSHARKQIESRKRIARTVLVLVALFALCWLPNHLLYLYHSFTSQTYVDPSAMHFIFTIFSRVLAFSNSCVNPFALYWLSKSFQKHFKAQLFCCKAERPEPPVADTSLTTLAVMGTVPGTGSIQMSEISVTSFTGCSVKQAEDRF
The settings on record: cited from earlier work.

Assay [2] concerns ERK tyrosine phosphorylation. Description: ERK tyrosine phosphorylation. It counts as cell-based, human. The settings on record: concentration not given.
The test system of assay [3] is EGFR tyrosine phosphorylation. Description: EGFR tyrosine phosphorylation. It counts as cell-based, human.
Another assay concerns BB2R. The settings on record: cited from earlier work.
The next assay relates to NCI-H1299-BRS-3 cells. As to the kind of experiment: Clonogenic assay. It is filed as cell-based, human. The settings on record: for Effect on NCI-H1299-BRS-3 cellular proliferation: unpublished; for Colony number: addition 10 nM, mean ± S.D., no addition 40 ± 6.
A further assay has as its system BB1R. The settings on record: read-out: IC50, binding to BB1R; transfected Balb 3T3 cells; cited from earlier work.
Another assay deals with Balb/3T3-BRS-3 cells. Description: MTT proliferation assay. It counts as cell-based. Background: Tetrazolium dyes change colour on reduction, which living cells bring about.
Assay [4] has as its target T1, BRS-3. Description: Inhibition of specific 125I-BA1 binding to NCI-H1299-BRS-3 cells.
The subject of a further assay is Balb/3T3 cells. As to the kind of experiment: MTT proliferation assay, control cells. It is filed as cell-based. The note with it: 30 μg/ml, 16 hours, mean ± S.E. A digest of the protocol:
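Parental Balb/3T3 cells lacking BRS-3 were maintained in DMEM with 10% FBS. They were seeded at 10⁴/well in serum-free SIT medium (RPMI-1640 with selenite, insulin and transferrin) and exposed for 16 h to test compound at 10 nM or 30 μg/ml. MTT was then added for 3 h, formazan was dissolved in DMSO, and OD was read at 570 nm. Growth is given as % of control, mean ± S.E.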

Where [5] appears, read: concentration not given, data not shown / unpublished.
Setting [6] is: read-out: IC50, binding to BB2R, transfected Balb 3T3 cells.
Setting [7] is: read-out: IC50, binding to BRS-3, transfected Balb 3T3 cells.

In the case of `C[C@H](NC(=O)Cc1ccccc1)C(=O)N[C@H](Cc1c[nH]c2ccccc12)C(=O)NCCc1ccccc1` [16a] (PhAc-Ala-[dW]-NHPhenethyl), the IC50 at BRS-3 [1] (read-out: IC50, binding to human BRS-3) is 3160 nM.
As to `COc1cc2ncnc(Nc3cccc(Cl)c3)c2cc1OC` [AG1478], the “Inhibition of BA1-induced ERK tyrosine phosphorylation” value in assay [2] was “blocked”. Besides, in assay [3] (setting [5]), the “Inhibition of the increase in EGFR tyrosine phosphorylation caused by BA1” value (“Inhibition of the increase” for short) is “blocked”.
For the molecule `CCCC[C@H](NC(=O)[C@H](Cc1ccccc1)NC(=O)[C@H](Cc1c[nH]cn1)NC(=O)C[C@@H](NC(=O)[C@@H](NC(=O)[C@H](C)NC(=O)[C@H](Cc1c[nH]c2ccccc12)NC(=O)[C@H](CCC(N)=O)NC(=O)[C@H](N)Cc1ccc(O)cc1)C(C)C)c1ccc(Cl)cc1)C(N)=O` [BA3, (DTyr^6, R-Apa^11,4-Cl,Phe^13, Nle^14)bombesin^6-14] (H-[dY]QWAV[X1]HF[Nle]-NH2; N-terminus and C-terminus assumed), the “Selectivity for hBRS-3 over hNMBR or hGRPR” value at BRS-3 [1] is “over 60 fold”. In addition, the “EGFR tyrosine phosphorylation (transactivation)” value in assay [3] (100 nM, NCI-H1299-BRS-3 cells) is given as “increased”.
As to `CC(C)[C@H](NC(=O)[C@H](C)NC(=O)[C@H](Cc1c[nH]c2ccccc12)NC(=O)[C@H](Cc1c[nH]cn1)NC(=O)CCc1ccccc1)C(=O)N[C@H](C)C(=O)N[C@@H](Cc1c[nH]cn1)C(=O)N1CCC[C@@H]1CN[C@@H](Cc1ccccc1)C(N)=O` [BW2258U89] (Hydrocinnamoyl-HWAV[dA]H-{dProψ(CH2NH)PheNH2}; N-terminus and C-terminus assumed), the IC50 with BB2R (setting [6]) is 0.2 nM; on BRS-3 [1] (setting [7]), 6820 nM; in the assay on BB1R, 4900 nM. Further, the “Effect on NCI-H1299-BRS-3 cellular proliferation” value in the assay with NCI-H1299-BRS-3 cells is “little effect”. Also, the “Inhibition of BA1-induced ERK tyrosine phosphorylation” value in assay [2] was “not inhibited”.
In the case of `c1ccc2c(c1)[I+]c1ccccc1-2` [DPI, diphenylene iodonium], the “Inhibition of the increase” value in [3] (15 μM, 100 nM BA1) is “inhibited”.
`CNC(=O)[C@H](Cc1c[nH]c2ccccc12)NC(=O)[C@@H](CC(=O)NO)CC(C)C` [GM6001]: the “Inhibition of the increase” value in assay [3] (10 μM, 100 nM BA1) is “inhibited”.
Consider `CSCC[C@H](NC(=O)[C@H](CC(C)C)NC(=O)[C@H](Cc1c[nH]cn1)NC(=O)CNC(=O)[C@@H](NC(=O)[C@H](C)NC(=O)[C@H](Cc1c[nH]c2ccccc12)NC(=O)[C@H](Cc1c[nH]cn1)NC(=O)[C@H](CC(N)=O)NC(=O)CNC(=O)[C@H](CCCNC(=N)N)NC(=O)[C@@H]1CCCN1C(=O)[C@H](Cc1ccc(O)cc1)NC(=O)[C@H](CCSC)NC(=O)[C@H](CCCCN)NC(=O)[C@@H](NC(=O)[C@H](CC(C)C)NC(=O)[C@@H](NC(=O)[C@@H](NC(=O)CNC(=O)CNC(=O)CNC(=O)[C@H](C)NC(=O)[C@@H]1CCCN1C(=O)[C@H](CC(C)C)NC(=O)[C@@H]1CCCN1C(=O)[C@@H](N)C(C)C)[C@@H](C)O)C(C)C)[C@@H](C)O)C(C)C)C(N)=O` [GRP, gastrin releasing peptide], for which, in the assay on NCI-H1299-BRS-3 cells, the Colony number is listed as 41 ± 5^aa.
In the case of `COc1cc2ncnc(Nc3ccc(F)c(Cl)c3)c2cc1OCCCN1CCOCC1` [Gefitinib, gefitinib], the “% Growth Balb/3T3-BRS-3” value with Balb/3T3-BRS-3 cells (30 μg/ml, 16 hours, MTT, mean ± S.E.) is recorded as 41 ± 6 %. This molecule gave an IC50 at BRS-3 [4] of more than 2000 nM. For the same molecule, the “Effect on colony number” value in the assay on NCI-H1299-BRS-3 cells (gefitinib dose-response, exogenous BA1 not added, Fig. 1B) was “reduced colony number in a dose-dependent manner”. Besides, the “% Growth Balb/3T3” value in the assay on Balb/3T3 cells is on record as 31 ± 4 %.
In the case of `CC(=O)N[C@@H](CS)C(=O)O` [N-acetylcysteine], the “Inhibition of the increase” value in assay [3] (5 mM, 100 nM BA1) was “reversed”.
`CSCC[C@H](NC(=O)[C@H](Cc1ccccc1)NC(=O)[C@H](Cc1c[nH]cn1)NC(=O)CNC(=O)[C@@H](NC(=O)[C@H](C)NC(=O)[C@H](Cc1c[nH]c2ccccc12)NC(=O)[C@H](CC(C)C)NC(=O)[C@H](CC(N)=O)NC(=O)CN)[C@@H](C)O)C(N)=O` [NMB, neuromedin B] yielded an IC50 at BRS-3 [4] of more than 2000 nM. Besides, the Colony number with NCI-H1299-BRS-3 cells was 46 ± 5^a.
Take `COc1cccc(-c2cc(=O)c3ccccc3o2)c1N` [PD98059]: the Effect on growth result in the assay with Balb/3T3-BRS-3 cells (10 μM, all cells tested, preliminary unpublished data) is listed as “little effect”. In addition, the “Inhibition of BA1-induced ERK tyrosine phosphorylation” value in assay [2] is on record as “reversed”. The “Inhibition of the increase” value in assay [3] (setting [5]) was “no effect”.
For the molecule `C[C@@](Cc1c[nH]c2ccccc12)(NC(=O)Nc1ccc([N+](=O)[O-])cc1)C(=O)NCC1(c2ccccn2)CCCCC1` [PD168368], the IC50 was more than 2000 nM at BRS-3 [4] (read-out: IC50, inhibition of specific 125I-BA1 binding, NCI-H1299-BRS-3 cells, 37°C, mean ± S.E. of 4 determinations); 213 nM in the assay with BB2R (setting [6]); more than 10000 nM at BRS-3 [1] (setting [7]); 0.5 nM in the assay with BB1R. The “Effect on NCI-H1299-BRS-3 cellular proliferation” value in the assay on NCI-H1299-BRS-3 cells is given as “little effect”. Moreover, the “Inhibition of BA1-induced ERK tyrosine phosphorylation” value in assay [2] is listed as “not inhibited”.
Take `CC(C)(C)n1nc(-c2ccc(Cl)cc2)c2c(N)ncnc21` [PP2]: the “Inhibition of the increase” value in [3] (10 μM, 100 nM BA1) was “inhibited”.
`O=S(=O)(O)c1cc(O)c(O)c(S(=O)(=O)O)c1` [Tiron]: in [3] (5 mM, 100 nM BA1), the “Inhibition of the increase” value is “reversed”.
On to “Ac-Phe-Trp-Ala-His(γBzl)-Nip-Gly-Arg-NH2”, for which the IC50 in the assay with BB2R (read-out: IC50, BB2R, ref 2, 28) was more than 10000 nM; with BB2R (read-out: IC50, BB2R, ref 26, 27), 2800 nM.
